Screening data deposited in PubChem by The Scripps Research Institute Molecular Screening Center.
OXTR ag = human OXTR agonists, primary screen, fluorescence, CHO-OTR cells, Fluo-8 calcium; Oxytocin receptor (Homo sapiens), P30559; Fluo-8 calcium fluorescence; normalized: DMSO 0%, oxytocin 100%; activation, % at 3 µM; actives 0.32% (n = 320,000);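 active = activation above the mean of all tested compounds plus 3 SD, cutoff set per screening run, cut at about 20% in these data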;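 note: peak over basal fluorescence ratio from a 100 s FLIPR kinetic read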
Target sequence (P30559 whole entry, looked up): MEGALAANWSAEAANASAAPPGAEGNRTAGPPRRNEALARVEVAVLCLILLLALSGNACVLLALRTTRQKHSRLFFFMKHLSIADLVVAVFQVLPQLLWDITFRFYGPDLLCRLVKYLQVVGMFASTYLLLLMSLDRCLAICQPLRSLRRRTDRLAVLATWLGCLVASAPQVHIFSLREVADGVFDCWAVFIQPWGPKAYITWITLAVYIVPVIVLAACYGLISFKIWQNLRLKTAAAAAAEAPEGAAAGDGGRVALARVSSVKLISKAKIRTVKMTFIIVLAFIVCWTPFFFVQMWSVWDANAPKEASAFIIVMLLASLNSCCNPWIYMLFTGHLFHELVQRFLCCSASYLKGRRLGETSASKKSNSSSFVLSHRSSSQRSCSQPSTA
V1R ag counter = agonists of human V1a receptor, primary screen, counter-screen for OXTR agonist project, fluorescence, CHO-V1R cells | Vasopressin V1a receptor (Homo sapiens), P37288 | Fluo-8 calcium fluorescence, agonist mode; 0% DMSO, 100% 3 nM vasopressin | activation, % at 3 µM | actives 0.25% (n = 320,000);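 active = activation above the mean activation of all tested compounds plus 3 SD, per screening run, cut at about 20% in these data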;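 note: signal is peak over basal fluorescence ratio across a 100 second FLIPR read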
OXTR potentiator = human OXTR potentiators, primary screen, fluorescence, CHO-OTR cells, Fluo-8 calcium. Oxytocin receptor (Homo sapiens), P30559. Fluo-8 calcium fluorescence, potentiator mode; 0% = oxytocin EC15, 100% = EC100. activation, % at 3 µM. actives 0.061% (n = 320,000);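 active = activation above that plate's cutoff, the mean activation of tested compounds plus 3 SD, cut at about 6.6% in these data, passing the limit was not always enough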;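 note: 100% uses oxytocin at 75 nM as the full agonist control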
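Assay system: CHO cell line stably expressing human OTR. Reagent: EC15 oxytocin agonist. Dosing: single dose, 3.0 µM nominal final compound concentration. Timing: compound 6 min at room temperature before oxytocin, 100 s read. Signal: kinetic Fluo-8 calcium fluorescence. Controls: oxytocin EC15 low and EC100 high.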
TAAR1 agonist = human TAAR1 agonists, primary screen, Fluo-8 calcium fluorescence, CHO RD-HGA16 cells; AID 624467, 2012; actives 0.99% (n = 360,000); activation, % at 3 µM; vehicle wells 0%, saturating PEA agonist 100%;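 active = activation above the mean activation of all test compounds in the run plus 3 SD, cut at about 38% in these data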
Target sequence (Q96RJ0 whole entry, looked up): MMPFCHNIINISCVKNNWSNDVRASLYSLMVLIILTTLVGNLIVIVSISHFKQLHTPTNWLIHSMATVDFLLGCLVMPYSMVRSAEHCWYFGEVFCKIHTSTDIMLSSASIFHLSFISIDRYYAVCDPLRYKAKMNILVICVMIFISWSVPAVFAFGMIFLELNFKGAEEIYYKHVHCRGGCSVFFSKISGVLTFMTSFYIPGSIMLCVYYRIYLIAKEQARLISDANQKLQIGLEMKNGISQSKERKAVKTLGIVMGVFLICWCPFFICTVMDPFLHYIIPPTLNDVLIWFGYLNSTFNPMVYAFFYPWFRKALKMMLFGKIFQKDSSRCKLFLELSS
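Benchmarks: low control DMSO, high control PEA (EC100); System: CHO RD-HGA16 cells carrying human TAAR1 plus Gα16; Detection: Fluo-8 fluorescence, 5 s baseline then 140 s kinetic read; Schedule: 17-24 h plating, Fluo-8 75 min 37 °C, 30 min RT; Read-out basis: % activation from peak over basal fluorescence ratio, DMSO-to-PEA scaled.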
TAAR1 antag = human TAAR1 antagonists, primary screen, Fluo-8 calcium fluorescence, CHO RD-HGA16 cells | actives 1.5% (n = 360,000) | AID 624466, 2012 | Trace amine-associated receptor 1 (Homo sapiens), Q96RJ0 | antagonist | inhibition, % at 3 µM;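 active = inhibition above a per-plate cutoff, the mean inhibition of test compounds on that plate plus 3 SD, cut at about 49% in these data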;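 note: 0% = DMSO plus EC80 beta-PEA response and 100% = DMSO alone without agonist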
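System: RD-HGA16 CHO cells with stable hTAAR1 and Gα16 | Probe or stimulus: EC80 β-phenethylamine stimulus | Dosing: 3 µM, single point | Times: Dye loading 75 min at 37 °C, then 30 min room temperature | Measured by: Fluo-8 calcium-sensitive fluorescence | Read-out basis: % inhibition of agonist calcium response | Replicates: n of 1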
OXTR ag confirm = human OXTR agonists, confirmation, fluorescence, CHO-OTR cells, triplicate | shares compounds with OXTR ag | Fluo-8 calcium fluorescence, agonist | activation, % at 3 µM | actives 20% (n = 390);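 active = mean activation above about 20% derived from the earlier single-dose screen, limit read from the data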;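 note: peak over minimum fluorescence ratio per well during a 100 second FLIPR read; 0% = DMSO alone and 100% = oxytocin high control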
V1aR counter 3x = V1a receptor agonists, calcium signal, counter-screen for OXTR agonist project, triplicate, fluorescence, CHO-V1R cells | activation, % at 3 µM | Fluo-8 calcium fluorescence | actives 10% (n = 390) | shares compounds with OXTR ag;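 active = mean activation over triplicate exceeds the hit threshold set in the earlier primary screen, cut at about 20% in these data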;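 note: peak over basal fluorescence ratio within a 100 second read; 0% = DMSO alone and 100% = 3 nM vasopressin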
OXTR pot cf = human OXTR potentiators, confirmation, fluorescence, CHO-OTR cells, triplicate. shares compounds with OXTR potentiator. Fluo-8 calcium fluorescence, potentiation; scaled from low-dose to maximal oxytocin. activation, % at 3 µM. 180 tested, under 10 active. AID 434985, 2010;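 active = mean percent activation over triplicates above a cutoff set from solvent-only control plates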;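 note: compounds tested in the presence of an EC15 dose of oxytocin; 0% = EC15 oxytocin with DMSO and 100% = EC100 oxytocin with DMSO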
V1aR agonist cf = V1a receptor agonists, calcium signal, confirmation, Fluo-8 calcium fluorescence, CHO-V1R cells; shares compounds with V1R ag counter; actives 20% (n = 180); agonist; activation, % at 3 µM;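 active = average activation exceeds primary screen hit cutoff, cut at about 21% in these data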;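 note: peak over basal fluorescence ratio during a 100 s FLIPR read; 0% = DMSO only wells and 100% = 3 nM vasopressin wells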
OXTR counter = human OXTR agonists, counter-screen for V1R agonist project, fluorescence, CHO-OTR cells, triplicate | shares compounds with V1R ag counter | Fluo-8 calcium fluorescence | activation, % at 3 µM | actives 10% (n = 180) | AID 434969, 2010;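 active = mean activation over three repeats above the cutoff from the earlier oxytocin receptor agonist screen, cut at about 20% in these data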;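 note: peak over minimum fluorescence ratio within a 100 second FLIPR read; 0% = DMSO only wells and 100% = oxytocin high control wells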
An asterisk follows results filed as active; . = not tested or not shown. Rows were chosen to be rich in hits. Some 2.3% of all compounds tested hit in one or more screens of this group.

SMILES	OXTR ag	V1R ag counter	OXTR potentiator	TAAR1 agonist	TAAR1 antag	others
COC(=O)C1=C(c2ccc3ccccc3c2)C[C@@H]2CC[C@H]1N2C	2	1	-5	18	-1
CCOc1cccc(CNCCc2c(C)[nH]c3ccc(OC(F)(F)F)cc23)c1O	39*	29*	-10	55*	49*
CC1C(c2ccccc2)OCCN1C (configuration not stated)	.	.	.	3	-17
CCOc1ccc(-n2c(O)c(C=NCCN(CC)CC)c(=O)[nH]c2=O)cc1	3	0	13*	2	-6	OXTR pot cf=-6
ClCCN1CCN(c2ccnc3cc(Cl)ccc23)CC1	1	1	-5	12	-18
Cc1cccc(NP(=O)(Oc2ccccc2F)Oc2ccccc2F)c1	-1	0	-3	4	53*
Cc1ccc(S(=O)(=O)N2Cc3cc(N4CCOCC4)ccc3-n3nncc3C2)cc1	.	.	.	5	0
Nc1ccc2ccc3cccc[n+]3c2c1	38*	92*	-16	40*	8
Cc1ccccc1-n1c(C)nc2sccc2c1=O	0	1	-3	3	-10
COC(=O)C1=C(c2ccc(-c3ccccc3)c(F)c2)C[C@@H]2CC[C@H]1N2C(=O)NCc1cccc2ccccc12	3	3	-8	7	-11
c1ccc2c3c(ccc2c1)OCC1CONC31 (configuration not stated)	-1	1	-2	0	3
COC(=O)C1=C(c2ccc(C(C)=O)cc2)C[C@@H]2CC[C@H]1N2C(=O)N1CCC(O)CC1	0	0	-6	8	6
CCCCn1c(O)c(C(CC)=NCc2ccc(F)cc2)c(=O)[nH]c1=O	4	4	-8	15	21
O=C1NC(=S)NC(=O)C1=Cc1cccc2cc3ccccc3cc12	.	.	.	1	-7
O=C1NCN(c2ccccc2)C12CCN(C(c1ccccc1)c1nnnn1C1CCCC1)CC2 (configuration not stated)	.	.	.	-1	-12
COc1ccc(-n2c(O)c(/C=C/C=Nc3ccccc3)c(=O)[nH]c2=O)cc1	80*	43*	-15	63*	33
CCc1ccccc1NC(=O)N1C[C@H]2C[C@@H](C1)c1cccc(=O)n1C2	1	0	-1	1	-12
CC1C=CCCC12C(=O)NC(=O)NC2=O (configuration not stated)	.	.	.	6	-8
CCCCCn1c(N)c(C(=O)NCc2cccs2)c2nc3ccccc3nc21	1	0	-6	20	-22
Cc1ccc(C)c(NP(=O)(Oc2ccccc2)Oc2ccccc2)c1	3	3	-5	8	80*
COC(=O)C1=C(c2ccccc2OCc2ccccc2)C[C@@H]2CC[C@H]1N2C(=O)NCCOc1ccccc1	2	3	-7	13	37
Cc1cccc(-n2c(O)c(/C=C/C=Nc3ccccc3)c(=O)[nH]c2=O)c1	23*	12	-7	21	29	OXTR ag confirm=26*;V1aR counter 3x=35*
O=C1NC(=O)N(Cc2ccc(F)cc2)C(=O)/C1=C\C=C\c1ccco1	4	6	-9	17	30
Nc1c(C(=O)NCCCc2ccccc2)c2nc3ccccc3nc2n1Cc1cccs1	0	0	-7	37*	-10
Cc1ccc(-c2cc(-c3ccccc3)cc(-c3ccccc3)[n+]2-c2ccccc2)cc1	9	2	-12	34	104*
SMILES	OXTR ag	V1R ag counter	OXTR potentiator	TAAR1 agonist	TAAR1 antag	others
COc1ccc(CN2C(=O)NC(=O)/C(=C/c3ccoc3)C2=O)cc1	17	33*	-22	15	-2	V1aR agonist cf=1;OXTR counter=1
COc1ccc(CNCCc2c(C)[nH]c3ccc(OC(F)(F)F)cc23)c(OC)c1	41*	41*	-23	54*	36
COC(=O)C1=C(C(=O)OC)C2OC1c1cc3ccccc3cc12	.	.	.	20	58*
O=P(Nc1ccccc1)(Nc1ccccc1)Oc1ccc(Cl)cc1	0	0	-8	.	.
c1ccc(-c2cc(-c3ccccc3)[n+](-c3ccccc3)c(-c3ccccc3)c2)cc1	2	2	-26	7	72*
CC1=C(O)C(=O)C=C2C1=CC=C1C2(C)CCC2(C)C3CC(C)(C(=O)O)CCC3(C)CCC12C (configuration not stated)	.	.	.	41*	74*
Cc1ccc(O)c(CN2CCC3CCC(C3)C2)c1 (configuration not stated)	.	.	.	0	6
COc1ccccc1OP(=O)(Nc1cccnc1)Oc1ccccc1OC	-2	2	-1	15	60*
Cc1ccc(C(=O)N2CC2C)cc1 (configuration not stated)	.	.	.	0	-15
O=[N+]([O-])c1ccc(N2CCOCC2)c2c1no[n+]2[O-]	.	.	.	5	-19
COC(=O)C1=C(c2ccc(OC(F)(F)F)cc2)C[C@@H]2CC[C@H]1N2C(=O)N1CCOCC1	-1	1	-4	4	9
C=CCn1c(O)c(C(CC)=Nc2cccc(C(=O)O)c2)c(=O)[nH]c1=O	1	22*	-6	1	-38	V1aR agonist cf=0;OXTR counter=-1
O=c1ccc2cc(O[C@@H]3O[C@H](CO)[C@@H](O)[C@H](O)[C@H]3O)c(O)cc2o1	.	.	.	1	-1
CNCCCc1ccccc1	1	0	0	43*	3
